Laboratory results taken from ChEMBL document CHEMBL4706622, “Comparative study between the anti-P. falciparum activity of triazolopyrimidine, pyrazolopyrimidine and quinoline derivatives and the identification of new PfDHODH inhibitors” (Eur J Med Chem, 2021).

Key:
[1] = target: Dihydroorotate dehydrogenase (quinone), mitochondrial (Homo sapiens) (UniProt Q02127); test: Inhibition of human DHODH assessed as 2,6-dichloroindophenol reduction at 50 uM by colorimetric method
In short: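 First-stage HsDHODH screen at a single compound concentration of 50 µM, reported as % inhibition. It was run in parallel with the PfDHODH screen.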

[2] = Inhibition of Plasmodium falciparum DHODH (159- 569 aa) expressed in Escherichia coli BL21(DE3) cells assessed as 2,6-dichloroindophenol reduction by colorimetric method
In short: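 Second-stage PfDHODH IC50 determination from concentration–response curves, run only on compounds giving ≥80% inhibition at 50 µM in the single-point screen. PfDHODH final concentration was 50 nM. IC50 was not assigned where substrate consumption could not be measured at some concentrations on the curve.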

[3] = system: Plasmodium falciparum; test: Antimalarial activity against CQ-sensitive Plasmodium falciparum 3D7 infected in erythrocytes by SYBR Green dye based fluorescence assay; format: functional, organism-based
[4] = system: Plasmodium falciparum; test: Inhibition of Plasmodium falciparum DHODH (159- 569 aa) expressed in Escherichia coli BL21(DE3) cells assessed as 2,6-dichloroindophenol reduction at 50 uM by colorimetric method
In short: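 First-stage PfDHODH screen at a single compound concentration of 50 µM, reported as % inhibition. Compounds giving ≥80% inhibition went on to IC50 determination. The PfDHODH final concentration in the inhibition assay was 50 nM.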

[5] = Selectivity index, ratio of IC50 for cytotoxicity against human HepG2 cells to IC50 for antimalarial activity against Plasmodium falciparum 3D7; format: toxicity, cell-based; settings: read-out: Ratio IC50
[6] = system: HepG2; test: Cytotoxicity against human HepG2 cells assessed as cell viability after 72 hrs by MTT assay; format: cell-based; settings: HepG2, 72 h

Sequence of Dihydroorotate dehydrogenase (quinone), mitochondrial (Homo sapiens) (Q02127 whole entry): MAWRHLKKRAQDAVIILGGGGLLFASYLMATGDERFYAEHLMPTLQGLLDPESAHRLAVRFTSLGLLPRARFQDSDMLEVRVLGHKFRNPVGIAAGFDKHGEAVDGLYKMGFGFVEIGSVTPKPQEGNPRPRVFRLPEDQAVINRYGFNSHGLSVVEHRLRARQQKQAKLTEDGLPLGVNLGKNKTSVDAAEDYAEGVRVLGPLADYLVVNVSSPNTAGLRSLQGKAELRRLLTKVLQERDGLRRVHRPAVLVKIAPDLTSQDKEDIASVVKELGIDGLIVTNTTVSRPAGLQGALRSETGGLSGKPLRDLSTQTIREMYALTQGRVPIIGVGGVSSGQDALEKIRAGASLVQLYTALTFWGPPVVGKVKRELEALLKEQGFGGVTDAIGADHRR

Row | SMILES | inhibition [1] [%] | IC50 [2] [µM] | IC50 [3] [µM] | inhibition [4] [%] | selectivity ratio [5] | IC50 [6] [µM]
1 | Cc1cc(Nc2ccc(S(=O)(=O)Nc3ccc(F)cc3)cc2)n2nc(C)cc2n1 | 0 | > 50 | > 10 | 25 |  | 
2 | Cc1cc(Nc2ccc(S(=O)(=O)Nc3ccc(F)cc3)cc2)n2nc(C)nc2n1 | 0 | 1 | 2.7 |  | 55.6 | 150
3 | Cc1cc(Nc2ccc(S(=O)(=O)Nc3ccccc3)cc2)n2nc(C)nc2n1 | 0 | > 50 | 6.9 |  | 28 | 193
4 | Cc1ccc(NS(=O)(=O)c2ccc(Nc3cc(C)nc4ncnn34)cc2)cc1 | 0 | 0.41 | 0.5 |  | > 728 | 367
5 | O=S(=O)(Nc1ccc(Cl)cc1)c1ccc(Nc2ccnc3cc(Cl)ccc23)cc1 |  |  | 1.7 |  | > 56 | 93
6 | Cc1cc(Nc2ccc(S(=O)(=O)Nc3ccc(Cl)cc3)cc2)n2nc(C)cc2n1 | 0 | > 50 | > 10 | 25 |  | 
7 | Cc1ccc(NS(=O)(=O)c2ccc(Nc3cc(C)nc4nc(C)nn34)cc2)cc1 | 0 | 0.3 | 0.91 |  | 121 | 110
8 | Cc1cc(Nc2ccc(S(=O)(=O)Nc3ccc4ccccc4c3)cc2)n2nc(C)cc2n1 | 0 | > 50 | > 10 | 25 |  | 
9 | COc1ccc(NS(=O)(=O)c2ccc(Nc3cc(C)nc4nc(C)nn34)cc2)cc1 | 0 | 1.3 | 4 |  | 42.5 | 170
10 | CCN(CC)CCCC(C)Nc1ccnc2cc(Cl)ccc12 (stereo not drawn) [CHLOROQUINE] |  |  |  |  |  | 384
11 | Cc1cc(Nc2ccc(S(=O)(=O)Nc3ccc(Cl)cc3)cc2)n2ncnc2n1 | 0 | > 50 | 3 |  | > 31 | 92
12 | C[C@H]1[C@H](OC(=O)CCC(=O)O)O[C@@H]2O[C@@]3(C)CC[C@H]4[C@H](C)CC[C@@H]1[C@@]24OO3 [ARTESUNATE] |  |  | 0.009 |  | 29700 | 267
13 | COc1ccc(NS(=O)(=O)c2ccc(Nc3cc(C)nc4nc(C(F)(F)F)nn34)cc2)cc1 | 0 | 0.21 | 0.8 |  | > 114 | 93
14 | COc1ccc(NS(=O)(=O)c2ccc(Nc3cc(C)nc4cc(C)nn34)cc2)cc1 | 0 | > 50 | > 10 | 25 |  | 
15 | Cc1cc(Nc2ccc(S(=O)(=O)Nc3ccc(C(F)(F)F)cc3)cc2)n2nc(C)nc2n1 | 0 | 0.6 | 0.39 |  | 321 | 125

Further lines, with some results ahead:

Row | inhibition [1] [%] | IC50 [2] [µM] | IC50 [3] [µM] | SMILES | inhibition [4] [%] | selectivity ratio [5] | IC50 [6] [µM]
16 | 0 | 0.8 | 0.032 | Cc1ccc(NS(=O)(=O)c2ccc(Nc3cc(C)nc4nc(C(F)(F)F)nn34)cc2)cc1 |  | 1690 | 54
17 | 0 | 0.22 | 0.05 | Cc1cc(Nc2ccc(S(=O)(=O)Nc3ccc4ccccc4c3)cc2)n2nc(C(F)(F)F)nc2n1 |  | > 2000 | > 100
18 |  |  | 2.1 | O=S(=O)(Nc1ccc(C(F)(F)F)cc1)c1ccc(Nc2ccnc3cc(Cl)ccc23)cc1 |  | 11 | 23
19 | 0 | > 50 | 0.03 | Cc1cc(Nc2ccc(S(=O)(=O)Nc3ccc(C(F)(F)F)cc3)cc2)n2nc(C(F)(F)F)nc2n1 |  | 3000 | 90
20 | 0 | > 50 | 8 | Cc1cc(Nc2ccc(S(=O)(=O)Nc3ccc(C(F)(F)F)cc3)cc2)n2nc(C)cc2n1 | 25 | 5.25 | 42
21 | 0 | 0.4 | 0.64 | Cc1cc(Nc2ccc(S(=O)(=O)Nc3ccc4ccccc4c3)cc2)n2nc(C)nc2n1 |  | 87.4 | 56
22 | 0 | 0.08 | 0.4 | Cc1cc(Nc2ccc(S(=O)(=O)Nc3ccc(Cl)cc3)cc2)n2nc(C(F)(F)F)nc2n1 |  | > 123 | 47
23 |  |  | 4.6 | O=S(=O)(Nc1ccc(F)cc1)c1ccc(Nc2ccnc3cc(Cl)ccc23)cc1 |  | > 21 | 92
24 | 0 | > 50 | 2.8 | Cc1cc(Nc2ccc(S(=O)(=O)Nc3ccccc3)cc2)n2nc(C)cc2n1 | 25 | 9.6 | 27
25 | 0 | 0.3 | 2 | Cc1cc(Nc2ccc(S(=O)(=O)Nc3ccc(F)cc3)cc2)n2ncnc2n1 |  | > 187 | 367
26 | 0 | 0.6 | 0.8 | Cc1cc(Nc2ccc(S(=O)(=O)Nc3ccc(Cl)cc3)cc2)n2nc(C)nc2n1 |  | > 62.5 | > 50
27 | 0 | > 50 | 1.3 | Cc1cc(Nc2ccc(S(=O)(=O)Nc3ccccc3)cc2)n2nc(C(F)(F)F)nc2n1 | < 80 | > 70 | 92
28 | 0 | > 50 | > 10 | Cc1ccc(NS(=O)(=O)c2ccc(Nc3cc(C)nc4cc(C)nn34)cc2)cc1 | 25 |  | 
29 |  |  | 0.89 | O=S(=O)(Nc1ccc2ccccc2c1)c1ccc(Nc2ccnc3cc(Cl)ccc23)cc1 |  | 15.1 | 13
30 | 0 | > 50 | 0.15 | Cc1cc(Nc2ccc(S(=O)(=O)Nc3ccc(C(F)(F)F)cc3)cc2)n2ncnc2n1 |  | > 667 | > 100
31 |  |  | 0.97 | Cc1ccc(NS(=O)(=O)c2ccc(Nc3ccnc4cc(Cl)ccc34)cc2)cc1 |  | > 95 | 92
32 | 0 | 0.5 | 0.086 | Cc1cc(Nc2ccc(S(=O)(=O)Nc3ccc(F)cc3)cc2)n2nc(C(F)(F)F)nc2n1 |  | 1170 | 101
33 | 0 | > 50 | 4 | COc1ccc(NS(=O)(=O)c2ccc(Nc3cc(C)nc4ncnn34)cc2)cc1 |  | > 13 | 46
34 | 0 | 0.3 | 0.23 | Cc1cc(Nc2ccc(S(=O)(=O)Nc3ccc4ccccc4c3)cc2)n2ncnc2n1 |  | 243 | 56
35 |  |  | 2 | O=S(=O)(Nc1ccccc1)c1ccc(Nc2ccnc3cc(Cl)ccc23)cc1 |  | > 46 | 92
36 |  |  | 2.8 | COc1ccc(NS(=O)(=O)c2ccc(Nc3ccnc4cc(Cl)ccc34)cc2)cc1 |  | > 33 | 92
37 | 0 | 0.8 | 9.1 | Cc1cc(Nc2ccc(S(=O)(=O)Nc3ccccc3)cc2)n2ncnc2n1 |  | > 40 | 365
